Reference: ChEMBL document CHEMBL1221207, “Expanding the promiscuity of a natural-product glycosyltransferase by directed evolution” (Nat Chem Biol, 2007)
Where a chain is given by its changes, count along the chain named.

Legend:
[1] = test system: T1, Oleandomycin glycosyltransferase (Streptomyces antibioticus), Q53685 [A242V]; assay: Activity of Streptomyces antibioticus OleD A242V mutant assessed as conversion rate of compound to produce glucoside 3 using NDP sugar donor UDP-6-deoxy-glucose after 3 hrs by HPLC
T1 sequence (whole entry): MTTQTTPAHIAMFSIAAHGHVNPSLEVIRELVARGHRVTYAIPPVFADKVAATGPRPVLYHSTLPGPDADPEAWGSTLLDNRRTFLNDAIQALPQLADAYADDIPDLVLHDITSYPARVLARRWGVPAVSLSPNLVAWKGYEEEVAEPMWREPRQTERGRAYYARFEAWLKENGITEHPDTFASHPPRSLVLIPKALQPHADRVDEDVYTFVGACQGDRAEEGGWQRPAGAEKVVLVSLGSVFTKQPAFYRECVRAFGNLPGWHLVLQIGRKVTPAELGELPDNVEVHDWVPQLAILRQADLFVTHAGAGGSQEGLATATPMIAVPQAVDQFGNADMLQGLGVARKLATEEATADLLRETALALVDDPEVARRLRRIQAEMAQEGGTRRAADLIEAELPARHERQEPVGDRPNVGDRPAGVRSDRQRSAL
In short: (§1)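 End-point donor-specificity assay with purified OleD enzyme. Percentage conversion was read after 3 h. Quenched reactions were run by reverse-phase C18 HPLC with a 10–90% CH3CN gradient in 0.1% formic acid/H2O over 20 min at 1 ml min–1, with detection at 254 nm. Products were identified by LC-MS, by comparison to standards where available, and by fluorescence.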

[2] = target: T2, Oleandomycin glycosyltransferase (Streptomyces antibioticus) (UniProt Q53685); assay: Activity at Streptomyces antibioticus wild-type OleD assessed as as rate of glucoside formation measured as nanomoles of product formed per minute per mg of enzyme
T2 sequence (whole entry): T1 sequence (whole entry) with V242A

[3] = test system: T3, Oleandomycin glycosyltransferase (Streptomyces antibioticus), Q53685 [S132F]; assay: Activity of Streptomyces antibioticus OleD S132F mutant assessed as conversion rate of compound to produce glucoside 3 using NDP sugar donor UDP-6-deoxy-glucose after 3 hrs by HPLC; in short: as §1
T3 sequence (whole entry): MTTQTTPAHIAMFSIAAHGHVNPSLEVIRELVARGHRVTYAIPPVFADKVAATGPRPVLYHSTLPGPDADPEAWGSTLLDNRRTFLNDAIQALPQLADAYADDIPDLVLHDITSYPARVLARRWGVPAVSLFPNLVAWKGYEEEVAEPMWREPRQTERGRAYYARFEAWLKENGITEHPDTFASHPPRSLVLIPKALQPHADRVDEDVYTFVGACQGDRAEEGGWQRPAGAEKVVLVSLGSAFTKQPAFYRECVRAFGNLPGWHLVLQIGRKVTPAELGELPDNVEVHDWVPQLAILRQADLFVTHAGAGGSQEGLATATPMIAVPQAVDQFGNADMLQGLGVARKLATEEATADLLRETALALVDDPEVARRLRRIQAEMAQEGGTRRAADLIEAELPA

[4] = test system: T4, Oleandomycin glycosyltransferase (Streptomyces antibioticus), Q53685 [P67T,S132F,A242V]; assay: Activity of Streptomyces antibioticus OleD P67T/S132F/A242V mutant assessed as conversion rate of compound to produce glucoside 3 using NDP sugar UDP-6-azido-glucose after 3 hrs by HPLC; in short: as §1
T4 sequence (whole entry): T1 sequence (whole entry) with P67T, S132F

[5] = test system: T4, Oleandomycin glycosyltransferase (Streptomyces antibioticus), Q53685 [P67T,S132F,A242V]; assay: Activity of Streptomyces antibioticus OleD P67T/S132F/A242V mutant assessed as conversion rate of compound to produce glucoside 3 using NDP sugar […] after 3 hrs by HPLC; in short: as §1
[6] = target: T2, Oleandomycin glycosyltransferase (Streptomyces antibioticus); assay: Activity of Streptomyces antibioticus wild-type OleD assessed as conversion rate of compound to produce glucoside 3 using NDP sugar UDP-6-deoxy-glucose after 3 hrs by HPLC; in short: as §1
[7] = target: T2, Oleandomycin glycosyltransferase (Streptomyces antibioticus); assay: Activity of Streptomyces antibioticus wild-type OleD assessed as conversion rate of compound to produce glucoside 3 using NDP sugar donor UDP-6-thio-glucose after 3 hrs by HPLC; in short: as §1
[8] = test system: T4, Oleandomycin glycosyltransferase (Streptomyces antibioticus), Q53685 [P67T,S132F,A242V]; assay: Activity of Streptomyces antibioticus OleD P67T/S132F/A242V mutant assessed as conversion rate of compound to produce glucoside 3 using NDP sugar donor UDP-4-amino-6-deoxy-glucose after 3 hrs by HPLC; in short: as §1
[9] = target: T2, Oleandomycin glycosyltransferase (Streptomyces antibioticus); assay: Activity of Streptomyces antibioticus wild-type OleD assessed as conversion rate of compound to produce glucoside 3 using NDP sugar UDP-glucose after 3 hrs by HPLC; in short: as §1

Cc1cc(=O)oc2cc(O)ccc12
Activity [1]: 6%
Activity [2]: 2.5 nmol/min
Activity [3]: 10%
Activity [4]: 41%
Activity [5]: 21%
Activity [6]: 6%
Activity [7]: 1%
Activity [8]: 47%
Activity [9]: 13.9%
